Active and inactive are the calls of the source.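 The calls were made as follows, unless noted: active = viability at or under a set limit in both replicates, limit being median viability minus 3 SD (cut at about 48% in these data, passing the limit was not always enough); inconclusive = at or under the limit in just one replicate; inactive = at or above the limit in both replicates.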
Experiments:
[1] = Her2 expression decrease, cell viability multiplex – SKBR3 breast tumor cells, AlphaScreen, ATP viability, primary screen (AID 461;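 active = Her2 level under about 52% in both replicate screens, with viability over 70% of control, limit read from the data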;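 as to Her2 level: lower value means less Her2 protein in the cells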;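 as to viability: percent of carrier control wells set as 100% viability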); conditions: SKBR3 Her2 protein level, 18-24 h, measured here: SKBR3 viability, ATP luminescence, at 10 µM
[2] = target: Receptor tyrosine-protein kinase erbB-2 (Homo sapiens) (UniProt P04626); assay: as above; conditions: 18-24 h, at 10 µM, stronger effect = lower value
[3] = reduced viability of SK-BR-3 breast cancer cells – cell-based, 24 h, human, pilot screen (AID 572;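 active = viability at or below 10% of carrier control in both of two separate runs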;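 also: compound exposure lasted between 18 and 24 h rather than exactly 24 h; 100% = carrier-treated control wells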); conditions: SK-BR-3 viability, CellTiter-Glo luminescence, at 10 µM, stronger effect = lower value
[4] = HUVEC growth inhibition – cell-based, human, primary screen (AID 575;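 active = viability at or below 30% in both replicate assays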;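 also: 100% = median of untreated cell wells with 0.1% DMSO on each plate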); conditions: HUVEC proliferation, CellTiter-Glo luminescence, 72 h; at 10 µM; stronger effect = lower value
Summary of the method: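 material = primary HUVEC, no more than 12 passages | input = 1250 cells per well | controls = vehicle and MePR control wells | measured by = CTG luminescence | times = 72 h compound incubation | format = collagen-coated 384-well format | read-out = % viability vs DMSO wells | doses = single 10 µM dose, 0.1% DMSO, from 5x medium stock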

[5] = H69AR cell proliferation blockers – human, duplicate replicates, primary screen (AID 580); conditions: H69AR lung tumor cells viability, ATP luminescence, 72 h; at 10 µM; stronger effect = lower value;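 also: 100% = mean luminescence of untreated wells and 0% = no signal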
[6] = MRP1 drug-resistance reversers in H69AR cells – cell-based, doxorubicin co-treatment, pilot screen (AID 601;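 active = viability loss from added drug above about 55%, and viability with drug at most 40%, in both replicates, limit read from the data, passing the limit was not always enough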); conditions: CellTiter-Glo, 72 h, at 10 µM; for differential viability (reversal): stronger effect = higher value
[7] = yeast transport mutant growth inhibition pilot in 384-well plates, post-Golgi transport modulator project (AID 636; in the data active = inhibition above about 31%); conditions: absorbance 615 nm, about 18 h, stronger effect = higher value
[8] = growth suppression of yeast trafficking mutant, preliminary HTS, modulators of trafficking downstream of Golgi apparatus project, 1536-format plate, OD 615 nm (AID 637; in the data active = inhibition above about 30%); conditions: yeast transport mutant growth, absorbance 615 nm, 18 h; stronger effect = higher value
[9] = H69AR cells + 2 uM doxorubicin, measured here: viability with 2 uM doxorubicin, stronger effect = lower value
[10] = H69AR cells, compound alone cytotoxicity

Receptor tyrosine-protein kinase erbB-2 (Homo sapiens), sequence (P04626 whole entry, looked up): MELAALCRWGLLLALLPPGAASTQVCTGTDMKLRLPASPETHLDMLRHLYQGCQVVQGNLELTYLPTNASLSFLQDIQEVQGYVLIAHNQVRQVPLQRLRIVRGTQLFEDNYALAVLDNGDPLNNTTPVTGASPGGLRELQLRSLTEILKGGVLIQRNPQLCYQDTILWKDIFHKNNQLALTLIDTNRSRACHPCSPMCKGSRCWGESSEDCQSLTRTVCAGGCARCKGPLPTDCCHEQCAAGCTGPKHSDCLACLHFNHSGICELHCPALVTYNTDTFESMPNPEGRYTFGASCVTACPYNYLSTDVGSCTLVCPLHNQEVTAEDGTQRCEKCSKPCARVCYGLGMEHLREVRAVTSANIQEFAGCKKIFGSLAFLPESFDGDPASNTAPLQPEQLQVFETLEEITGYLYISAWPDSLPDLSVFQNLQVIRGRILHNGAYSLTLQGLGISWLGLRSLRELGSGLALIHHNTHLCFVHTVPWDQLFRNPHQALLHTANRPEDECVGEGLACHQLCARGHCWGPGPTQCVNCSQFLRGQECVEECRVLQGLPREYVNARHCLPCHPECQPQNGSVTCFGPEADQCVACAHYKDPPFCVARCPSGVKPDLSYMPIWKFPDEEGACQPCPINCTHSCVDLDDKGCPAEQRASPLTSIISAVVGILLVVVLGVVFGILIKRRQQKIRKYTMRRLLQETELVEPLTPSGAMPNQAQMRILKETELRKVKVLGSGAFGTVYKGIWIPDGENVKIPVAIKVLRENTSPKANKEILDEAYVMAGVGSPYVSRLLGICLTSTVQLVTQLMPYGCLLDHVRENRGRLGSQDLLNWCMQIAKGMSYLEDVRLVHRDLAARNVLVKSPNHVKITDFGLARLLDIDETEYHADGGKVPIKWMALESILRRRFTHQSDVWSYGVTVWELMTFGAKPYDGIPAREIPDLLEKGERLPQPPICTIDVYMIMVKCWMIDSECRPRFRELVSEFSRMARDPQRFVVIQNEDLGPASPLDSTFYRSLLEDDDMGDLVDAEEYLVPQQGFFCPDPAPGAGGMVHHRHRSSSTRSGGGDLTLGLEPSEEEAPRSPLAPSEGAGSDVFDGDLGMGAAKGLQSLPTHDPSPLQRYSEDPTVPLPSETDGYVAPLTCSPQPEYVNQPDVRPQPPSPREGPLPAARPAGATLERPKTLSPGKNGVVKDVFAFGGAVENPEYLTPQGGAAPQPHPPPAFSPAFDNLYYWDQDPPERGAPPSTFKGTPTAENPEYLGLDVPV

Row | SMILES | viability [1] [%] | Her2 level [2] | viability [3] | viability [4] | viability [5] | differential viability (reversal) ([6]; H69AR cells + 2 uM doxorubicin) | viability [6, 9] [%] | viability [6, 10] [%] | inhibition [7] | inhibition [8]
1 | CCOC(=O)CSc1nnc(Cn2nnc(-c3ccccc3)n2)n1CC | 95.5 | 84% (inactive) | 95.5% (inactive) | 107% (inactive) | 90.7% (inactive) | -2.04% (inactive) | 92.7 | 90.7 | -7.2% (inactive) | -3.17% (inactive)
2 | O=C(CCCn1ncn2c(cc3occc32)c1=O)N1CCc2ccccc2C1 | 126 | 90.5% (inactive) | 126% (inactive) | 83.8% (inactive) | 84.7% (inactive) | -5.79% (inactive) | 90.5 | 84.7 | -4.21% (inactive) | -6.73% (inactive)
3 | COc1cccc(OC)c1C(=O)Nc1ccc(CN2CCCCC2)cc1 | 98.5 | 84% (inactive) | 98.5% (inactive) | 102% (inactive) | 89.4% (inactive) | 8.96% (inactive) | 80.4 | 89.4 | -0.66% (inactive) | -2.06% (inactive)
4 | O=C(Nc1ccc2nc(-c3cccs3)[nH]c2c1)c1ccco1 | 108 | 98.5% (inactive) | 108% (inactive) | 94.2% (inactive) | 75.2% (inactive) | 1.25% (inactive) | 74 | 75.2 | 0.13% (inactive) | 2.95% (inactive)
5 | O=C(COc1ccccc1)NCC(c1cccs1)N1CCOCC1 (stereo not given) | 84 | 126% (inactive) | 84% (inactive) | 91.7% (inactive) | 97.7% (inactive) | 14.4% (inactive) | 83.4 | 97.7 | 1.2% (inactive) | -4.29% (inactive)
6 | CCOc1ccc(-c2noc(-c3ccncc3)n2)cc1OCC | 99 | 108% (inactive) | 99% (inactive) | 119% (inactive) | 86.7% (inactive) | -3.94% (inactive) | 90.7 | 86.7 | -6.13% (inactive) | -1.61% (inactive)
7 | CCOC(=O)N1CCN(C(=O)CSCC(=O)Nc2nc(-c3ccc(OC)cc3)cs2)CC1 | 116 | 104% (inactive) | 116% (inactive) | 77.8% (inactive) | 94.9% (inactive) | 1.77% (inactive) | 93.1 | 94.9 | -1.3% (inactive) | -6.89% (inactive)
8 | Cc1ccc(-c2nnn(CC(=O)N(CC3CCCO3)C(C(=O)NC(C)(C)C)c3ccc(F)cc3)n2)o1 (stereo not given) | 106 | 96% (inactive) | 106% (inactive) | 100% (inactive) | 101% (inactive) | 3.52% (inactive) | 97.4 | 101 | -1.07% (inactive) | -4.03% (inactive)
9 | O=c1[nH]c(N2CCc3ccccc32)nc2c1CCCC2 | 125 | 104% (inactive) | 125% (inactive) | 101% (inactive) | 104% (inactive) | 21.9% (inactive) | 81.8 | 104 | -1.87% (inactive) | -1.45% (inactive)
10 | CCOC(=O)c1[nH]c(C)c(C(=O)NCc2ccccn2)c1C | 134 | 115% (inactive) | 134% (inactive) | 83.4% (inactive) | 102% (inactive) | 4.79% (inactive) | 96.8 | 102 | -5.07% (inactive) | 9.37% (inactive)
11 | COc1ccc(CC(=O)Nc2ccc(-c3nnc(-c4ccc(C)cc4)o3)cc2)cc1 | 114 | 81.5% (inactive) | 114% (inactive) | 69.9% (inactive) | 4.72% (active) | -0.04% (inactive) | 4.76 | 4.72 | -1.58% (inactive) | -1.75% (inactive)
12 | COc1ccc2cc(C(c3nnnn3C3CCCCC3)N3CCCCCC3)c3nnnn3c2c1 (stereo not given) | 94 | 72.5% (inactive) | 94% (inactive) | 81.6% (inactive) | 64.3% (inactive) | -2.87% (inactive) | 67.2 | 64.3 | -4.8% (inactive) | -2.86% (inactive)
13 | CCOc1ccc(C2C=C(c3ccc(F)cc3)Nc3ncnn32)cc1 (stereo not given) | 91.5 | 87% (inactive) | 91.5% (inactive) | 81.2% (inactive) | 82.2% (inactive) | 3.07% (inactive) | 79.1 | 82.2 | -4.42% (inactive) | 9.34% (inactive)
14 | O=C(c1ccc(S(=O)(=O)N2CCOCC2)cc1)N(c1ccc(F)cc1)C1C=CS(=O)(=O)C1 (stereo not given) | 97.5 | 109% (inactive) | 97.5% (inactive) | 75.1% (inactive) | 97% (inactive) | 4.64% (inactive) | 92.4 | 97 | -1.92% (inactive) | -9% (inactive)
15 | O=C(CCCC(=O)N(CC(=O)NC1CCCCC1)Cc1ccc2c(c1)OCO2)Nc1ccccn1 | 102 | 97.5% (inactive) | 102% (inactive) | 101% (inactive) | 92.3% (inactive) | 10.4% (inactive) | 81.9 | 92.3 | -6.18% (inactive) | 0.32% (inactive)
16 | CN(C)C=Nc1nonc1N | 110 | 106% (inactive) | 110% (inactive) | 95.3% (inactive) | 94.1% (inactive) | 2.63% (inactive) | 91.4 | 94.1 | -5.53% (inactive) | 1.97% (inactive)
17 | CCS(=O)(=O)N1CCC(C(=O)NCCc2ccc(C)cc2)CC1 | 99 | 106% (inactive) | 99% (inactive) | 100% (inactive) | 89.3% (inactive) | 7.41% (inactive) | 81.9 | 89.3 | -2.6% (inactive) | -9.68% (inactive)
18 | CC1CN(c2nc(-c3ccccc3)nc3ccccc23)CC(C)O1 (stereo not given) | 91 | 134% (inactive) | 91% (inactive) | 88.2% (inactive) | 85.4% (inactive) | 4.54% (inactive) | 80.9 | 85.4 | -3.72% (inactive) | -5.67% (inactive)
19 | CCSC1(SCC)N=C(N)C2(C#N)C(c3ccccc3)NC(C)=C(C)C12C#N (stereo not given) | 95 | 85.5% (inactive) | 95% (inactive) | 81.4% (inactive) | 93.3% (inactive) | 19.2% (inactive) | 74.1 | 93.3 | -5.07% (inactive) | -2.79% (inactive)
20 | CCOC(=O)CSc1nc(N)c2c3c(sc2n1)CCCC3 | 104 | 96.5% (inactive) | 104% (inactive) | 78.7% (inactive) | 89.3% (inactive) | 0.02% (inactive) | 89.3 | 89.3 | 0.8% (inactive) | 2.58% (inactive)
21 | CC(=O)NC1(c2nnnn2CCOC(=O)Nc2ccc(Cl)cc2)CCCCC1 | 112 | 89% (inactive) | 112% (inactive) | 98.5% (inactive) | 98.5% (inactive) | 13% (inactive) | 85.4 | 98.5 | -3.29% (inactive) | 8.69% (inactive)
22 | CN(Cc1ccccc1)c1nc2c(c(=O)[nH]c(=O)n2C)n1Cc1ccccc1Cl | 114 | 87.5% (inactive) | 114% (inactive) | 82.2% (inactive) | 85.4% (inactive) | 4.96% (inactive) | 80.4 | 85.4 | -5.2% (inactive) | 8.36% (inactive)
23 | CCN(CC)CCCNC(=O)c1nn(-c2ccc(OC)cc2OC)c(=O)c2ccccc12 | 97 | 103% (inactive) | 97% (inactive) | 72.3% (inactive) | 96.1% (inactive) | -0.935% (inactive) | 97 | 96.1 | -2.57% (inactive) | -7.46% (inactive)
24 | CCN=C1SC(CC(=O)Nc2ccccc2)C(=O)N1CC (stereo not given) | 98.5 | 91.5% (inactive) | 98.5% (inactive) | 122% (inactive) | 105% (inactive) | 10% (inactive) | 94.9 | 105 | -1.92% (inactive) | -1.33% (inactive)
25 | COc1ccc(OC)c(S(=O)(=O)NCCC2=CCCCC2)c1 | 77 | 87.5% (inactive) | 77% (inactive) | 106% (inactive) | 96.6% (inactive) | -5.82% (inactive) | 102 | 96.6 | -6.89% (inactive) | -3.77% (inactive)
26 | O=C(NCC(=O)N(c1cnc2ccccc2c1)C(C(=O)NC1CCCC1)c1ccncc1)c1ccco1 (stereo not given) | 86 | 94% (inactive) | 86% (inactive) | 94.5% (inactive) | 90.1% (inactive) | -3.65% (inactive) | 93.7 | 90.1 | 3.64% (inactive) | 13.4% (inactive)
27 | O=C(CN(C(=O)CCC(=O)Nc1nccs1)c1ccccc1F)NCC1CCCO1 (stereo not given) | 110 | 104% (inactive) | 110% (inactive) | 105% (inactive) | 100% (inactive) | 9.81% (inactive) | 90.4 | 100 | -3.33% (inactive) | 13.1% (inactive)
28 | COc1ccc(CC(=O)Nc2c3c(nn2-c2cccc(Cl)c2)CS(=O)(=O)C3)cc1 | 84.5 | 89% (inactive) | 84.5% (inactive) | 104% (inactive) | 90.2% (inactive) | 1.1% (inactive) | 89.1 | 90.2 | -6.8% (inactive) | 3.06% (inactive)

— PubChem BioAssay
